An excerpt weighted towards active compounds, which were near 4.8% of everything screened.
SKKanGAS inh: S. pyogenes SKKanGAS growth inhibitors in kanamycin, primary screen, streptokinase expression inhibitor project, SKKanGAS strain, BacTiter-Glo luminescence; 6 h; inhibition, % at 7.5 µM; 1.3% of 300,000 active; AID 1662, 2009;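 active means mean replicate score, as percent of positive control median, at least 50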;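 further: strain carries kanamycin resistance gene driven by streptokinase promoter and grows in 40 µg/ml kanamycin; loss of luminescence reflects streptokinase promoter inhibition or plain growth inhibition; 0% = median of DMSO wells and 100% = positive control at its reference dose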
CSC inhib: cancer stem cell viability inhibitors, primary screen, luminescence; cancer stem cell-like cells viability; inhibition, % at 7.5 µM; 1.1% of 300,000 active; AID 2717, 2010; in the data active means inhibition above about 75%; tested in HMLE shEcad cells
Mdm2 MdmX PPI: inhibitors of human Mdm2-MdmX association, primary screen, cell-based, luminescence, split luciferase, SaOS-2, uHTS | Protein Mdm4 (Homo sapiens) + E3 ubiquitin-protein ligase Mdm2 (Homo sapiens), … | SaOS-2 split-luciferase Mdm2/MdmX complementation | inhibition, % at 8 µM | 3% of 330,000 active | AID 485346, 2010;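 active means inhibition of at least 50% at 8 µM in the primary screen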
Target sequence (O15151 whole entry, looked up): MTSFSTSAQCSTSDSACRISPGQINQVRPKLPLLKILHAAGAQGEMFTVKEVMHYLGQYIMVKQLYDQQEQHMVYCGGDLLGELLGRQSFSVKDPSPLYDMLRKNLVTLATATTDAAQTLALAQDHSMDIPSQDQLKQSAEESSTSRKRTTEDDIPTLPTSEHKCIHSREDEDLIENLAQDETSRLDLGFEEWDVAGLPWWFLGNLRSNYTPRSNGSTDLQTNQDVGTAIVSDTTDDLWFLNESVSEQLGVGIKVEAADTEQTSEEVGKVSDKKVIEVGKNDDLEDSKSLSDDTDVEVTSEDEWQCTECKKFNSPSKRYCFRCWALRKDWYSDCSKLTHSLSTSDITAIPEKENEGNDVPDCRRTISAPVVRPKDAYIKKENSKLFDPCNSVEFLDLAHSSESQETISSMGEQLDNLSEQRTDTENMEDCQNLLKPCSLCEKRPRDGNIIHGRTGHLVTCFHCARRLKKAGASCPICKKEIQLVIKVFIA
Target sequence (Q00987 whole entry, looked up): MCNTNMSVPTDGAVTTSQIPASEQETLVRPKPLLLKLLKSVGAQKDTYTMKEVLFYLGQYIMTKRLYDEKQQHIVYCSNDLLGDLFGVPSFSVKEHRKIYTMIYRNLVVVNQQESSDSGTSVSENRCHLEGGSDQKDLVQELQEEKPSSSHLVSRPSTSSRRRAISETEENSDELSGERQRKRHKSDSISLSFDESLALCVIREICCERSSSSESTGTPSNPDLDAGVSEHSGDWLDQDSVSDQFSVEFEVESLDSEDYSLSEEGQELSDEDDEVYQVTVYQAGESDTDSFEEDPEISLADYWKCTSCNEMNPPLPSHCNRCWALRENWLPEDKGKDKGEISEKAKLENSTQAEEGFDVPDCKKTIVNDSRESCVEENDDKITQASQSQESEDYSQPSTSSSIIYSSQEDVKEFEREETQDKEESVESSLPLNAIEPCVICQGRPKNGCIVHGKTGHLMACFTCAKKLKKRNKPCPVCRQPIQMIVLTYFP
XBP1 UPR activ: activators of adaptive XBP1 UPR arm, primary screen, cell-based, CHO-XBP1 luciferase reporter, luminescence, uHTS; IRE1-XBP1 UPR activation; percent of tunicamycin response, DMSO as zero; activation, % at 20 µM; 0.33% of 330,000 active;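 active means versus positive control, 20 µM dose yields 30% or more activation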;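 further: 100% = tunicamycin at 10 µg/mL and 0% = DMSO only wells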
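Signal: luciferase luminescence; Assay system: CHO-XBP1 luciferase reporter cells; Amount: one thousand reporter cells per well; Dosing: 20 µM single concentration, DMSO 1%; Benchmarks: high control tunicamycin 10 µg/mL final, low control DMSO vehicle only; Schedule: 6 h compound exposure at 37 °C, 5% CO2; Evaluation: percent activation relative to tunicamycin reference.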
Beta apoptosis: inhibitors of cytokine-induced beta cell apoptosis, primary screen, luminescence | INS-1E cytokine-induced death, ATP luminescence, 48 h; percent of positive-control rescue, neutral wells zero | protection from apoptosis, % (no concentration beside the values) | 0.8% of 300,000 active;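 active means Every replicate reaches about 75%, or at least half do and their mean reaches it too, limit read from the data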;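 further: 0% = cytokine-treated negative control wells and 100% = positive control rescue; higher means more ATP so stronger rescue from cytokine killing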
UPR CHOP act: activators of apoptotic CHOP UPR arm, primary screen, cell-based, CHO-CHOP luciferase reporter, luminescence, uHTS | UPR activation; percent of tunicamycin response over DMSO baseline | activation, % at 10 µM | 0.34% of 330,000 active;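 active means at 10 µM dose, activation of 40% or more, normalized to positive control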;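 further: 100% = tunicamycin at 10 µg/mL and 0% = DMSO alone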
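assay system = CHO CHOP reporter cells | amount = 500 CHO-CHOP cells per well | buffer or medium = F12 with 10% FBS | incubation = 16-18 h cell attachment, then 6 h compound exposure, 37 °C | detection = luminescence read with Steady-Glo | read-out = percent activation relative to tunicamycin control | controls = tunicamycin high control, DMSO low control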
Mdm2-MdmX conf: Mdm2-MdmX complex disruptors, retested hits, confirmation, luminescence, single concentration; inhibition, % at 8 µM; shares compounds with Mdm2 MdmX PPI; Mdm2-MdmX binding, luminescent assay; 55% of 10,000 active; in the data active means inhibition above about 40%
Full FLuc ctr: full-length luciferase signal inhibition, confirmation, counter-screen for Mdm2/MdmX interaction inhibitor project, cell-based, single concentration, SaOS-2 | AID 504607, 2011 | shares compounds with Mdm2 MdmX PPI | SaOS-2 full-length luciferase counterscreen, luminescence | inhibition, % at 8 µM | 77% of 6,200 active;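 active means mean inhibition at 8 µM reaching about 37%, which flags the compound as non-specific, limit read from the data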;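 further: p53-null SaOS-2 cells with luciferase driven by a doxycycline-inducible promoter; compound on cells about two nights before reading with doxycycline added after day one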
Starred values were filed as active, the others as inactive; / = no result given.

SMILES	SKKanGAS inh	CSC inhib	Mdm2 MdmX PPI	XBP1 UPR activ	Beta apoptosis	UPR CHOP act	Mdm2-MdmX conf	Full FLuc ctr
CCNC(=O)c1c(O)c2ccccc2[nH]c1=O	-1.4	8.4	75.9*	3.8	-13.6	6.6	53.0*	76.2*
CCN1C(=O)[C@@H]2[C@@H](c3ccc(-c4ccc(Cl)c(Cl)c4)cc3)N3CCCC[C@@]3(C(=O)OC)[C@@H]2C1=O	-0.4	5.0	34.5	1.5	8.9	-1.6	/	/
NC(=S)N/N=C\c1c(OCc2ccccc2Cl)ccc2ccccc12	49.7*	28.1	52.7*	0.9	37.5	3.5	5.0	/
O=C(N/N=C/c1c(O)ccc2ccccc12)c1[nH]ncc1Br	14.2	107.6*	64.6*	3.8	102.7*	2.4	75.7*	40.5*
Cc1ccc(NC(=O)CCc2c[nH]c3ccccc23)nc1	0.0	/	83.4*	3.4	/	0.7	73.0*	51.5*
CC(OC(=O)c1ccc([N+](=O)[O-])o1)C(=O)Nc1nc(-c2ccc(F)c(F)c2)cs1 (stereo unspecified)	/	/	-19.5	9.0	/	7.2	/	/
COc1ccc(CCn2c(SCC(=O)Nc3cc(C)on3)nc3ccccc3c2=O)cc1OC	17.1	-10.1	58.8*	22.6	-11.3	2.9	24.5	/
Cc1cc(Nc2cccc(F)c2)nc(NCc2ccccc2)n1	1.1	39.0	66.3*	-4.0	105.9*	3.2	24.8	/
CC(=O)Nc1ccc(S(=O)(=O)/N=C2\C(=O)c3ccccc3C([O-])=C2n2cc[n+](-c3ccccn3)c2)cc1	2.3	55.7	55.2*	2.0	20.4	-0.6	33.4	51.7*
COc1cc(OC)c(C(=O)O/N=C(\N)c2ccc(C)cc2)cc1OC	-0.6	3.9	69.1*	8.2	-7.8	3.5	43.1*	104.3*
NS(=O)(=O)c1ccc(Cc2ncc(C(F)(F)F)cc2Cl)s1	1.1	-17.9	-15.4	-2.1	1.0	0.9	/	/
Nc1nccc(/C=C/c2c(F)cccc2Cl)n1	-0.2	5.2	-7.9	0.2	-8.0	2.1	/	/
COc1cc(N)c(Cl)cc1C(=O)OCC(=O)N1CCCC1	-5.3	/	-10.6	-0.6	-11.0	1.0	/	/
CCOC(=O)C1=C(c2ccccc2)NC(=O)NC1c1ccc(O)c(Cl)c1 (stereo unspecified)	-2.5	7.8	93.5*	-1.5	/	-1.2	55.9*	30.5
CC(=O)c1cn(CCOc2ccc(F)cc2)c2ccccc12	1.9	27.4	25.9	-2.6	16.7	-2.3	/	/
CCOc1ccccc1C1CC(=O)NC2=C1C(=O)CCC2 (stereo unspecified)	-3.9	26.1	36.1	-0.3	-2.5	0.1	/	/
CC(=O)c1c(C)[nH]c(C(=O)Nc2cccc(S(=O)(=O)N3CCCCC3)c2)c1C	/	-0.6	72.0*	-1.8	-1.3	-0.2	35.9	/
O=C(CN1CCN(S(=O)(=O)c2ccc(F)cc2)CC1)c1ccc(O)c(O)c1	3.0	-6.1	-16.0	27.0	-0.5	10.1	/	/
CC1CC(C)CN(S(=O)(=O)c2ccc(Cl)cc2)C1 (stereo unspecified)	7.1	-10.9	4.2	-6.5	-6.3	-0.3	/	/
COC(=O)c1cc(=O)n(-c2ccccc2)c(=Nc2ccccc2)s1	-2.0	45.5	14.1	1.1	-2.1	4.7	/	/
Cc1ccccc1OCC(=O)Nc1ccccc1N1CCOCC1	-1.0	16.7	50.3*	1.3	1.6	-0.5	8.3	/
Cc1ccccc1NC(=O)COC(=O)c1ccc(S(C)(=O)=O)c([N+](=O)[O-])c1	3.4	-8.0	55.5*	-5.6	-19.2	-1.6	32.6	/
CCOC(=O)c1[nH]c(=O)[nH]c1CNc1ccccc1C#N	-3.9	-12.3	9.9	-3.9	2.5	1.5	/	/
O=C(CSc1ccc2ccccc2n1)N/N=C/c1ccccc1O	95.0*	30.2	60.6*	1.6	-4.7	1.6	68.5*	74.0*
COc1cccc(-c2nn(C)c3sc(C(=O)NCc4ccco4)cc23)c1	6.5	-5.3	60.6*	-0.1	-2.5	-1.8	40.5*	69.1*
SMILES	SKKanGAS inh	CSC inhib	Mdm2 MdmX PPI	XBP1 UPR activ	Beta apoptosis	UPR CHOP act	Mdm2-MdmX conf	Full FLuc ctr
O=C(Nc1ccc(-n2ccc(C(F)(F)F)n2)cc1)Nc1cccc(Cl)c1	1.6	43.9	80.0*	9.3	116.3*	15.6	30.2	81.9*
Cc1cc(C[n+]2ncsc2N)c2ncccc2c1	-16.3	-7.0	98.7*	0.8	-3.8	-0.6	17.4	/
CCCCCCN(C(=O)CCCCCN1C(=O)NC(c2ccc(-c3ccccc3)cc2)C(C(=O)OCc2ccccc2)=C1C)C(C)C(=O)NCCCC (stereo unspecified)	22.6	2.7	18.8	-1.0	8.3	2.0	/	/
O=C(CS(=O)c1ccccc1[N+](=O)[O-])Oc1ccc(Br)cc1 (stereo unspecified)	5.4	-15.8	4.2	-1.0	-2.8	-1.1	/	/
Cc1cc(C)n(-c2nc(NC(C)C)nc(NC(C)C)n2)n1	2.7	-14.7	30.6	10.3	17.9	36.1	/	/
CCc1ccc(/C=C2\SC(=S)N(CCCC(=O)Nc3ccccn3)C2=O)cc1	4.8	6.2	85.1*	-9.2	-6.5	-10.3	72.8*	52.7*
Cc1cc(NC(=O)/C=C/c2ccc(Br)cc2)no1	1.1	39.6	-6.5	0.2	1.4	6.1	/	/
Cc1cc(/C=N/n2cnnc2)c(C)n1-c1ccc(OCc2ccc(Cl)cc2)cc1	62.0*	45.7	61.4*	2.5	121.9*	17.2	61.7*	91.7*
O=C(Cc1ccc(Br)cc1)NCc1ccccc1	0.7	59.8	64.0*	0.1	21.6	1.1	51.8*	57.1*
CC1=CC(C)(C)N(S(=O)(=O)c2ccc(C)cc2)c2ccc(C)cc21	4.5	/	54.2*	15.0	/	-1.4	60.7*	107.8*
Cc1ccccc1-c1nc(CN2CCC(C(=O)NC3CCN(Cc4ccccc4)CC3)CC2)c(C)o1	-0.5	18.9	98.7*	3.8	-4.3	8.3	58.2*	75.5*
COc1ccc(N(C(=O)Cc2cccs2)C(C(=O)NC2CCCC2)c2ccncc2)cc1OC (stereo unspecified)	-0.6	-6.7	17.0	6.0	-0.5	-0.9	/	/

High-throughput results deposited in PubChem BioAssay by several laboratories.
